Screening data: PubChem, several laboratories
EBV gp42 block: blocks Epstein-Barr virus glycoprotein 42 binding; AID 1085; Fluorescence polarization binding assay, mP read-out; Q1HVG2; inhibition, % (tested at 21.74 µM); 0.42% of 220,000 active; in the data active means inhibition above about 50%
GPR7 antagonist: antagonists of human GPR7 (neuropeptides B/W receptor 1). P48145. GPR7-expressing cells, fluorescence antagonist assay. inhibition, % at 4.4 µM. 1.1% of 290,000 active; in the data active means inhibition above about 16%, passing the limit was not always enough;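 further: cells stimulated with the agonist NPW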
Target sequence (P48145 whole entry, looked up): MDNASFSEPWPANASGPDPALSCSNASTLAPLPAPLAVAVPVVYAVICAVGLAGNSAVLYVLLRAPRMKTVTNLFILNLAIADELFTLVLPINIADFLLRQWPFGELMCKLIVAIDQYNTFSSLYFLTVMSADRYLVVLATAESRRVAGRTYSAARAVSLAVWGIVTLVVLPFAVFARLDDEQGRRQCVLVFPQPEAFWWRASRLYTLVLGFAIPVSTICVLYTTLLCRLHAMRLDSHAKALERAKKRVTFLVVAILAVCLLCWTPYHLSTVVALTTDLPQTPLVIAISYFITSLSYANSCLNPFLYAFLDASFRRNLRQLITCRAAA
HCV core dimer: blocks dimerization of HCV core protein; TR-FRET GST/Flag-core106 dimerization, 1536-well; inhibition, % at 5 µM; 0.33% of 300,000 active;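 active means inhibition above the mean of all tested compounds plus 3 SD, set per screening campaign, cut at about 45% in these data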
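assay system = GST-tagged and Flag-tagged HCV core protein residues 1-106 | controls = unlabelled core106 and no-GST-core106 wells | incubation = compound-protein-antibody incubation 4 h at 22.5 °C | probe or stimulus = Eu donor and XL665 acceptor anti-tag antibodies | read-out = % inhibition based on acceptor/donor emission ratio | signal = TR-FRET 671 and 617 nm emission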
ZTA DNA inh: ZTA (EBV) inhibition in EBNA-1 counter-screen | P03206 | ZTA-DNA binding, fluorescence polarization | inhibition, % at 11 µM | 0.15% of 320,000 active; in the data active means inhibition above about 33%
Target sequence (P03206 whole entry, looked up): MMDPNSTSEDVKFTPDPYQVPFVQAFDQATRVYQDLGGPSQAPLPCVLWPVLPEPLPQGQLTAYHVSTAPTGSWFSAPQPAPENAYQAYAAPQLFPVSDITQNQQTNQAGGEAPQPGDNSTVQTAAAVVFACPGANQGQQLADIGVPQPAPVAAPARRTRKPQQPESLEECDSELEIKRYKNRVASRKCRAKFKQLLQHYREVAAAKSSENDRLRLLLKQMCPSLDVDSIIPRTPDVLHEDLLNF
NS3 helicase inh: HCV NS3 helicase inhibition. 0.56% of 290,000 active. NS3 helicase DNA unwinding, Cy5 molecular beacon fluorescence. inhibition, % at 10.9 µM. AID 1800;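 active means inhibition above the mean of all tested compounds plus 3 SD, set per campaign, cut at about 35% in these data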
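Test system: hepatitis C virus NS3 helicase domain fragment enzyme. Also added: annealed dual-labelled DNA beacon duplex, ATP-started. Timing: 60 min unwinding reaction at 25 °C after ATP addition. Technique: Cy5 fluorescence. Measure: % inhibition of unwinding.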
EBNA-1 inhibitor: blocks EBNA-1 binding to DNA; EBNA-1 DNA binding, fluorescence polarization; inhibition, % at 14.8 µM; AID 1950; 0.34% of 300,000 active; in the data active means inhibition above about 28%
Numbers stand for hits; . = inactive; / = no result given. A selection: hits, their analogues and other compounds. The true share with any hit is near 2.3%.

SMILES	EBV gp42 block	GPR7 antagonist	HCV core dimer	ZTA DNA inh	NS3 helicase inh	EBNA-1 inhibitor
CSCC[C@H](NS(=O)(=O)c1ccc(C)cc1)C(=O)N1CCC(C(=O)N[C@@H](C)C(=O)O)CC1	/	.	.	.	.	.
Cc1ccc2[nH]cc(/C=C/c3cc[n+](C)cc3)c2c1	/	.	/	/	.	/
CCOC(=O)Cn1nc(C)c(NC(=O)c2ccc(Br)o2)c1C	/	.	.	.	.	.
Cc1ccccc1NC(=O)COC(=O)c1cc(S(=O)(=O)N2CCOCC2)ccc1C	/	/	/	.	/	/
CC12CCC(=O)N1C(C(=O)NNC(=O)c1ccc(F)cc1)CS2 (centres undefined)	/	/	.	.	/	.
COc1ccc(NC(=O)c2sc3nc(N4CCOCC4)c4c(c3c2N)CC(C(C)C)OC4)c(OC)c1 (centres undefined)	/	.	.	.	.	.
C/C(=N\OCC(=O)NC12CC3CC(CC(C3)C1)C2)c1cc2ccccc2o1	.	.	.	.	.	.
C/C=C(/C)C(=O)Nc1cccc(C2=NOC3(C2)C[C@@H](C(N)=O)N(C(=O)/C=C/CC)C3)c1 (some centres undefined)	.	/	.	.	/	.
Cc1ccc(N2CCN(S(=O)(=O)c3ccc4c(c3)n(C)c(=O)c(=O)n4C)CC2C)cc1 (centres undefined)	.	.	.	.	.	.
N#C/C(=C(/O)CCl)c1nc(-c2ccccc2)cs1	.	19	.	.	.	.
COc1ccc(CN2C3CCC2CC(NC(=O)c2cc(OC)c(OC)c(OC)c2)C3)cc1 (centres undefined)	/	.	.	.	.	.
COC(=O)c1ccc2c(c1)NC(=O)CS2	.	.	.	.	.	.
O=C(O)c1cccc(Cn2c(Cl)c(/C=N/NC(=O)c3ccco3)sc2=O)c1	/	.	.	.	.	.
COc1ccccc1N1CCN(Cc2cnc3ccc(Cl)cn23)CC1	/	.	/	/	.	/
CC1(C)CC2(CC(c3cccs3)c3cc(Cl)c(O)cc3O2)NC(=S)N1 (centres undefined)	.	.	.	.	.	.
CCOC(=O)c1cc(-c2ccc(Cl)cc2)nc2c1c(C)nn2CCC#N	.	.	.	.	.	.
CN1CCCc2cc(C=O)ccc21	.	.	.	.	.	.
COc1ccc(N(CC(=O)N/N=C/c2ccc(-c3ccc([N+](=O)[O-])cc3)o2)S(=O)(=O)c2ccc(C)cc2)cc1Cl	.	.	63.0	.	.	.
Cc1ccc(C)c(S(=O)(=O)N2CCCOC2CNC(=O)C(=O)NC2CCCC2)c1 (centres undefined)	/	.	.	.	.	.
COc1c(F)c(F)c(C(=O)Nc2ccccc2N2CCN(C(C)=O)CC2)c(F)c1F	.	.	47	.	.	.
COc1ccc(OCC(O)CN2CCCCC2)cc1 (centres undefined)	.	.	.	.	.	.
O=C(OCCN1C(=O)c2cccc3c(N4CCOCC4)ccc(c23)C1=O)c1cc(Cl)cc(Cl)c1	132	.	/	/	.	/
O=C(Nc1nc(-c2ccco2)c(-c2ccco2)s1)c1cnccn1	/	/	68.8	.	/	.
COc1ccc(NC(=O)Nc2nnc(-c3ccncc3)s2)cc1	.	.	.	.	.	.
CC1(C)S[C@@H]2[C@H](NC(=O)COc3ccccc3)C(=O)N2C1C(=O)OCc1cc2ccccc2n1S(=O)(=O)c1ccccc1 (some centres undefined)	/	.	66	.	.	.
SMILES	EBV gp42 block	GPR7 antagonist	HCV core dimer	ZTA DNA inh	NS3 helicase inh	EBNA-1 inhibitor
COCCn1cnnc1SCC(=O)c1ccc(S(=O)(=O)N2CCCC2)cc1	.	.	54	.	.	.
COc1ccc2nc(/C(C#N)=C\c3ccc(Oc4ccc([N+](=O)[O-])cn4)cc3)[nH]c2c1	.	.	58	.	.	.
c1ccc(-[n+]2nc(Nc3cccc4ccccc34)sc2-c2c3ccccc3cc3ccccc23)cc1	/	/	60.3	.	/	.
CC1(C)C(=O)Nc2ccccc2N1C(=O)COC(=O)C12CC3CC(CC(O)(C3)C1)C2	.	.	57	.	.	.
CCNS(=O)(=O)c1ccc(CCC(N)=O)cc1	.	19	.	.	.	.
CC(NC(=O)c1cc(-c2ccncc2)nc2ccc(Cl)cc12)C1CCCO1 (centres undefined)	/	.	.	.	.	.
O=C(NCc1ccc2c(c1)OCO2)c1cc([N+](=O)[O-])ccc1N1CCCCC1	.	36.6	.	.	.	.
COc1ccc(NC(=O)CC2SC3=NCCN3C2=O)cc1 (centres undefined)	.	.	.	.	.	.
O=C(NCCc1ccccc1)C(=S)N1CCCCC1	.	.	.	.	.	.
O=C(c1c(Cl)nc2sccn12)N1CCN(c2cccc(Cl)c2)CC1	.	15	.	.	.	.
O=C(NCCc1ccccc1)c1ccc(-n2cnnn2)cc1	.	18	.	.	.	.
Clc1ccc(C2=CC(c3ccco3)n3ncnc3N2)cc1 (centres undefined)	80	.	.	.	.	.
COCCn1c(SC2CCCCC2=O)nnc1-c1ccncc1 (centres undefined)	.	.	.	.	.	.
Cc1cc(C[n+]2ncsc2N)c2ncccc2c1	.	.	.	.	.	.
C=CCSC1=N/C(=C\c2sccc2C)C(=O)S1	.	.	.	.	.	.
O=C(NCc1cccnc1)/C(=C\c1ccc(-c2ccc(Cl)c(Cl)c2)o1)S(=O)(=O)c1ccccc1	.	31	.	.	.	.
O=C1CC(/C=C/c2ccco2)=Nc2ccccc2N1	.	.	58	.	.	.
OC(c1cc(-c2ccc(C(F)(F)F)cc2)nc(C(F)(F)F)c1)C1CCCCN1 (centres undefined)	.	42	.	.	.	.
CCOC(=O)C1=C(C)N=c2s/c(=C/c3ccco3)c(=O)n2C1c1cccc(OC)c1 (centres undefined)	.	.	48.0	.	.	.
CC1(C)CC2(CC(c3ccccc3F)c3ccc(O)c(O)c3O2)NC(=S)N1 (centres undefined)	.	.	.	.	.	.
CC(C)[C@H](NC(=O)OC(C)(C)C)C(=O)NCC1CCC(C(=O)N[C@@H](Cc2ccccc2)C(=O)O)CC1 (some centres undefined)	/	.	.	.	.	.
NC(=O)c1c(NC(=O)CN2CCN(S(=O)(=O)c3ccccc3)CC2)sc2c1CCC2	/	/	48	.	/	.
CCNC(=O)NC(=O)C(C)Sc1ncc(C(F)(F)F)cc1Cl (centres undefined)	.	.	.	.	.	.
CSc1c(C#N)c(N)nc2sc(C(=O)c3ccc(Cl)c(Cl)c3)c(N)c12	75.6	.	.	.	.	.
N=C1/C(=C\c2ccc(-c3cc(Cl)cc(Cl)c3)o2)C(=O)N=C2SC=C(c3ccccc3)N12	.	.	49	.	.	.
SMILES	EBV gp42 block	GPR7 antagonist	HCV core dimer	ZTA DNA inh	NS3 helicase inh	EBNA-1 inhibitor
CC1=C(C(=O)OC(C)C)C(c2cccc([N+](=O)[O-])c2)n2c(cc(=O)[nH]c2=S)N1 (centres undefined)	.	.	.	.	.	.
COc1cccc(CNC23CC4CC(CC(C4)C2)C3)c1OCc1ccccc1	.	39.1	.	.	.	.
O=S(=O)(c1ccc(NC(=S)N/N=C/c2c3ccccc3cc3ccccc23)cc1)N1CCOCC1	63	.	56	.	.	.
CCCOc1ccc(N2C(=O)CC(N3CCN(c4ccccc4F)CC3)C2=O)cc1 (centres undefined)	.	.	.	.	.	.
C/C=C/C=C/C(=O)N1CC2(CC(c3cccc(NC(=O)/C=C/C)c3)=NO2)C[C@@H]1C(N)=O (some centres undefined)	.	/	47	.	/	.
COc1ccc(NC(=O)CSC2=C(C#N)C(c3ccco3)C(C(=O)Nc3nc4ccccc4s3)=C(C)N2)cc1 (centres undefined)	/	.	48	.	.	.
